ChEMBL document CHEMBL1275442, “Pharmacokinetics and tissue distribution of anidulafungin in rats” (Antimicrob Agents Chemother, 2008)

Tests used:
Muscle tissue [1] = test: Half life in F344 rat muscle assessed as total compound-derived radioactivity at 5 mg/kg, iv administered as single bolus dose […]; type: ADME, organism-based; set-up: dose 5 mg/kg, route intravenous; conditions: in vivo
Outline: (§1)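 Male F344 rats, 10 to 11 weeks old and 223.6 to 243.8 g, got one iv dose of [14C]anidulafungin at 5 mg/kg over about 5 min. Blood, CSF, kidney, liver, lung, quadriceps, spleen and skin were sampled predose and at 0.083 to 72 h, 3 rats per time. Total radioactivity (parent plus metabolites) was measured by liquid scintillation counting. Parameters were noncompartmental, from a composite mean profile.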

Liver [2] = test: Drug level in Long Evans rat liver assessed as low disposition of radioactivity per gram of tissue at 5 mg/kg, iv administered as single bolus dose measured 72 hrs postdose by autoradiography; type: ADME, organism-based; set-up: dose 5 mg/kg, route intravenous; conditions: in vivo
Outline: (§2)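 Male pigmented Long Evans (HsdBlu:LE) rats, 7.5 weeks old, 202 to 217 g, single iv [¹⁴C]anidulafungin; one rat per sampling time. Euthanized by isoflurane and cardiac-puncture exsanguination. Sagittal whole-body sections quantified by phosphorimaging autoradiography, single samples corrected for section thickness across multiple sections per tissue. Concentrations (μg eq/g drug-derived radioactivity) interpolated from least-squares standard curves per scan.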

Blood [3] = test: Tmax in F344 rat blood assessed as total compound-derived radioactivity at 5 mg/kg, iv administered as single bolus dose […]; type: ADME, organism-based; set-up: dose 5 mg/kg, route intravenous; conditions: in vivo; outline: as §1
Muscle tissue [4] = test: Drug level in Long Evans rat muscle assessed as radioactivity per gram of tissue at 5 mg/kg, iv administered as single bolus dose measured 24 hrs postdose by autoradiography; type: ADME, organism-based; set-up: dose 5 mg/kg, route intravenous; conditions: in vivo
Outline: (§3)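 Male pigmented Long Evans (HsdBlu:LE) rats, 7.5 weeks old and 202 to 217 g, got a single iv dose of [14C]anidulafungin at 5 mg/kg. One rat per time point (0.5, 6, 12, 24, 72, 168 h) was euthanised by isoflurane and cardiac-puncture exsanguination. Sagittal whole-body sections were quantified by phosphorimaging. Samples were thickness-corrected, and concentrations (μg eq/g) were interpolated from least-squares standard curves.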

Spleen [5] = test: Cmax in F344 rat spleen assessed as total compound-derived radioactivity per gram of tissue at 5 mg/kg, iv administered as single bolus dose after 30 mins […]; type: ADME, organism-based; set-up: dose 5 mg/kg, route intravenous; conditions: in vivo, 0.5 h
Outline: (§4)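 Same F344 study: single 5 mg/kg IV [¹⁴C]anidulafungin given over about 5 min. Total drug-derived radioactivity (parent plus metabolites) counted by liquid scintillation, in […]. Noncompartmental analysis of the composite mean profile.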

Liver [6] = test: Drug level in Long Evans rat liver assessed as high disposition of radioactivity per gram of tissue at 5 mg/kg, iv administered as single bolus dose measured 0.5 hrs postdose by autoradiography; type: ADME, organism-based; set-up: dose 5 mg/kg, route intravenous; conditions: in vivo; outline: as §2
Liver [7] = test: Tmax in F344 rat liver assessed as total compound-derived radioactivity at 5 mg/kg, iv administered as single bolus dose […]; type: ADME, organism-based; set-up: dose 5 mg/kg, route intravenous; conditions: in vivo; outline: as §1
Kidney [8] = test: Drug level in Long Evans rat kidney assessed as high disposition of radioactivity per gram of tissue at 5 mg/kg, iv administered as single bolus dose measured 12 hrs postdose by autoradiography; type: ADME, organism-based; set-up: dose 5 mg/kg, route intravenous; conditions: in vivo; outline: as §2
[9] = Tmax in F344 rat skin at 5 mg/kg, iv administered as single bolus dose by HPLC method; type: ADME, organism-based, Zone of skin; set-up: dose 5 mg/kg, route intravenous
Outline: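 F344 males, 10 to 11 weeks old and 223.6 to 243.8 g, got a single 5 mg/kg iv dose of [14C]anidulafungin over about 5 min. Plasma and tissues were collected predose and at 0.083 to 72 h, n = 3 per time point. Parent drug was quantified by HPLC-UV, with LLOQ/ULOQ of 20/5,120 ng/ml in plasma and 220/56,320 ng/g in tissue. Noncompartmental parameters came from a composite mean concentration-time profile.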

[10] = Cmax in F344 rat muscle at 5 mg/kg, iv administered as single bolus dose after 30 min by HPLC method; type: ADME, organism-based, Muscle tissue; set-up: dose 5 mg/kg, route intravenous
Outline: (§5)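 Male F344 rats, 10–11 weeks, 223.6–243.8 g, given one IV dose of [¹⁴C]anidulafungin, 5 mg/kg, over about 5 min. Tissues and blood sampled at 0.083–72 h (n = 3 rats per time). Parent drug measured by HPLC; LLOQ/ULOQ were 20/5,120 ng/ml for plasma and 220/56,320 ng/g for tissue. Noncompartmental parameters taken from the composite mean profile.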

Spleen [11] = test: Drug level in Long Evans rat spleen assessed as radioactivity per gram of tissue at 5 mg/kg, iv administered as single bolus dose measured 12 hrs postdose by autoradiography; type: ADME, organism-based; set-up: dose 5 mg/kg, route intravenous; conditions: in vivo; outline: as §3
Zone of skin [12] = test: AUC (0 to infinity) in F344 rat skin at 5 mg/kg, iv administered as single bolus dose; type: ADME, organism-based; set-up: time infinity, dose 5 mg/kg, route intravenous; conditions: in vivo; outline: as §5
[13] = Drug level in Long Evans rat eye assessed as radioactivity per gram of tissue at 5 mg/kg, iv administered as single bolus dose measured 72 hrs postdose by autoradiography; type: ADME, organism-based; set-up: dose 5 mg/kg, route intravenous; conditions: in vivo; outline: as §2
Lung [14] = test: AUC (0 to infinity) in F344 rat lung at 5 mg/kg, iv administered as single bolus dose; type: ADME, organism-based; set-up: time infinity, dose 5 mg/kg, route intravenous; conditions: in vivo; outline: as §5
Kidney [15] = test: Drug level in Long Evans rat kidney assessed as low disposition of radioactivity per gram of tissue at 5 mg/kg, iv administered as single bolus dose measured 6 hrs postdose by autoradiography; type: ADME, organism-based; set-up: dose 5 mg/kg, route intravenous; conditions: in vivo; outline: as §2
Cerebrospinal fluid = test: Drug level in Long Evans rat cerebrospinal fluid assessed as radioactivity per gram of tissue at 5 mg/kg, iv administered as single bolus dose measured 12 hrs postdose by autoradiography; type: ADME, organism-based; set-up: dose 5 mg/kg, route intravenous; conditions: in vivo; outline: as §2
Kidney [16] = test: AUC (0 to infinity) in F344 rat kidney at 5 mg/kg, iv administered as single bolus dose; type: ADME, organism-based; set-up: time infinity, dose 5 mg/kg, route intravenous; conditions: in vivo; outline: as §5
Kidney [17] = test: Half life in F344 rat kidney assessed as total compound-derived radioactivity at 5 mg/kg, iv administered as single bolus dose […]; type: ADME, organism-based; set-up: dose 5 mg/kg, route intravenous; conditions: in vivo; outline: as §1
Spleen [18] = test: Drug level in Long Evans rat spleen assessed as radioactivity per gram of tissue at 5 mg/kg, iv administered as single bolus dose measured 168 hrs postdose by autoradiography; type: ADME, organism-based; set-up: dose 5 mg/kg, route intravenous; conditions: in vivo; outline: as §3
Lung [19] = test: Cmax in F344 rat lung assessed as total compound-derived radioactivity per gram of tissue at 5 mg/kg, iv administered as single bolus dose after 5 mins by HPLC method; type: ADME, organism-based; set-up: dose 5 mg/kg, route intravenous; conditions: in vivo; outline: as §4
Kidney [20] = test: Drug level in Long Evans rat kidney assessed as low disposition of radioactivity per gram of tissue at 5 mg/kg, iv administered as single bolus dose measured 168 hrs postdose by autoradiography; type: ADME, organism-based; set-up: dose 5 mg/kg, route intravenous; conditions: in vivo; outline: as §2
Blood [21] = test: Drug level in Long Evans rat blood assessed as radioactivity per gram of tissue at 5 mg/kg, iv administered as single bolus dose measured 72 hrs postdose by autoradiography; type: ADME, organism-based; set-up: dose 5 mg/kg, route intravenous; conditions: in vivo; outline: as §2
Zone of skin [22] = test: Half life in F344 rat skin assessed as total compound-derived radioactivity at 5 mg/kg, iv administered as single bolus dose […]; type: ADME, organism-based; set-up: dose 5 mg/kg, route intravenous; conditions: in vivo; outline: as §1
[23] = Drug level in Long Evans rat eye assessed as radioactivity per gram of tissue at 5 mg/kg, iv administered as single bolus dose measured 12 hrs postdose by autoradiography; type: ADME, organism-based; set-up: dose 5 mg/kg, route intravenous; conditions: in vivo; outline: as §2
Blood [24] = test: Drug level in Long Evans rat blood assessed as radioactivity per gram of tissue at 5 mg/kg, iv administered as single bolus dose measured 0.5 hrs postdose by autoradiography; type: ADME, organism-based; set-up: dose 5 mg/kg, route intravenous; conditions: in vivo
Outline: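 Male pigmented Long Evans rats, 7.5 weeks, 202–217 g, given one IV dose of [¹⁴C]anidulafungin, 5 mg/kg. Euthanised under isoflurane with cardiac exsanguination, one rat per time. Sagittal whole-body sections quantified by phosphorimaging, corrected for section thickness. Concentrations in μg eq/g interpolated from least-squares standard curves.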

## CCCCCOc1ccc(-c2ccc(-c3ccc([14C](=O)N[C@H]4C[C@@H](O)[C@@H](O)NC(=O)[C@@H]5[C@@H](O)[C@@H](C)CN5C(=O)[C@H]([C@@H](C)O)NC(=O)[C@H]([C@H](O)[C@@H](O)c5ccc(O)cc5)NC(=O)[C@@H]5C[C@@H](O)CN5C(=O)[C@H]([C@@H](C)O)NC4=O)cc3)cc2)cc1 [14C-ANIDULAFUNGIN]
Muscle tissue [1]
  t1/2: 37.5 h
Liver [2]
  Drug uptake: 7.22 ugequiv
Blood [3]
  Tmax: 4.98 min
Muscle tissue [4]
  Drug uptake: 1.17 ugequiv
Spleen [5]
  Cmax: 30.92 ugequiv/g
Liver [6]
  Drug uptake: 11.79 ugequiv
Liver [7]
  Tmax: 8 h
Kidney [8]
  Drug uptake: 14.1 ugequiv
[9]
  Tmax: 0.5 h
[10]
  Cmax: 3840 ng/g
Spleen [11]
  Drug uptake: 11.48 ugequiv
Zone of skin [12]
  AUC: 124.11 µg·h/g
[13]
  Drug uptake: 0.72 ugequiv
Lung [14]
  AUC: 638.21 µg·h/g
Kidney [15]
  Drug uptake: 8.45 ugequiv
Cerebrospinal fluid
  Drug uptake: 3.82 ugequiv
Kidney [16]
  AUC: 658.93 µg·h/g
Kidney [17]
  t1/2: 48.5 h
Spleen [18]
  Drug uptake: 1.53 ugequiv
Lung [19]
  Cmax: 39.29 ugequiv/g
Kidney [20]
  Drug uptake: 0.7 ugequiv
Blood [21]
  Drug uptake: 0.85 ugequiv
Zone of skin [22]
  t1/2: 56.6 h
[23]
  Drug uptake: 1.36 ugequiv
Blood [24]
  Drug uptake: 6.85 ugequiv
